Test results reported in ChEMBL document CHEMBL5136958, “The development of HEC-866 and its analogues for the treatment of idiopathic pulmonary fibrosis” (RSC Med Chem, 2021).
Activity calls are given as the source filed them. The calls are words filed in the database; no cut-off is given here.

Legend:
[1] = AUClast in Sprague-Dawley rat model of bleomycin-induced pulmonary fibrosis at 2 mg/kg, iv by LC-MS/MS analysis; type: ADME, organism-based; set-up: time 0 - last, dose 2 mg/kg, route iv; details: in vivo
How it was run: (§1)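 Male Sprague-Dawley rats with induced pulmonary fibrosis; single i.v. (2.0 mg kg⁻¹) or p.o. (5.0 mg kg⁻¹) administration. Plasma samples stored at −70 °C; the supernatant was analysed by LC-MS/MS for PK parameters.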

[2] = AUC(infinity) in Sprague-Dawley rat model of bleomycin-induced pulmonary fibrosis at 2 mg/kg, iv by LC-MS/MS analysis; type: ADME, organism-based; set-up: time infinity, dose 2 mg/kg, route iv; details: in vivo; how it was run: as §1
[3] = Clearance in Sprague-Dawley rat model of bleomycin-induced pulmonary fibrosis at 2 mg/kg, iv by LC-MS/MS analysis; type: ADME, organism-based; details: in vivo; how it was run: as §1
HFL1 = experiment: Antifibrotic activity in TGF-beta1-induced HFL1 cell injury assessed as alpha-SMA expression at 5 uM measured after 48 hrs by Western blot analysis (reference value: 100%); type: functional, Homo sapiens
How it was run: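 HFL-1 cells stimulated with TGF-β1; α-SMA protein detected by Western blot with anti-α-SMA antibody, normalised to tubulin; mean of n = 3.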

[4] = Clearance in dog at 1 mg/kg, iv by LC-MS/MS analysis; type: ADME, organism-based, Canis lupus familiaris; details: in vivo
[5] = Tmax in Sprague-Dawley rat model of bleomycin-induced pulmonary fibrosis at 5 mg/kg, po by LC-MS/MS analysis; type: ADME, organism-based; details: in vivo
How it was run: (§2)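 Male Sprague-Dawley rats with induced pulmonary fibrosis were dosed 2.0 mg kg⁻¹ i.v. or 5.0 mg kg⁻¹ p.o. Plasma was stored at -70 °C, and the supernatant was analysed by LC-MS/MS.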

[6] = Cmax in Sprague-Dawley rat model of bleomycin-induced pulmonary fibrosis at 5 mg/kg, po by LC-MS/MS analysis; type: ADME, organism-based; set-up: dose 5 mg/kg, route po; details: in vivo; how it was run: as §1
[7] = Volume of distribution at steady state in Sprague-Dawley rat model of bleomycin-induced pulmonary fibrosis at 2 mg/kg, iv by LC-MS/MS analysis; type: ADME, organism-based; details: in vivo, read-out: Vdss; how it was run: as §2
[8] = Half life in dog at 1 mg/kg, iv by LC-MS/MS analysis; type: ADME, organism-based, Canis lupus familiaris; details: in vivo
[9] = AUClast in dog at 5 mg/kg, po by LC-MS/MS analysis; type: ADME, organism-based, Canis lupus familiaris; set-up: time 0 - last, dose 5 mg/kg, route po; details: in vivo
[10] = Half life in dog at 5 mg/kg, po by LC-MS/MS analysis; type: ADME, organism-based, Canis lupus familiaris; details: in vivo
[11] = Oral bioavailability in dog at 5 mg/kg by LC-MS/MS analysis; type: ADME, organism-based, Canis lupus familiaris; details: in vivo
[12] = Clearance in cynomolgus monkey at 1 mg/kg, iv by LC-MS/MS analysis; type: ADME, organism-based, Macaca fascicularis; details: in vivo
[13] = Half life in cynomolgus monkey at 1 mg/kg, iv by LC-MS/MS analysis; type: ADME, organism-based, Macaca fascicularis; details: in vivo
[14] = Cmax in cynomolgus monkey at 5 mg/kg, po by LC-MS/MS analysis; type: ADME, organism-based, Macaca fascicularis; set-up: dose 5 mg/kg, route po; details: in vivo
[15] = Oral bioavailability in cynomolgus monkey at 5 mg/kg by LC-MS/MS analysis; type: ADME, organism-based, Macaca fascicularis; details: in vivo
Rattus norvegicus = experiment: Antifibrotic activity against bleomycin-induced pulmonary fibrosis in Sprague-Dawley rat assessed as reduction in lung hydroxyproline content at 6 mg/kg, po administered daily for 1 to 14 days starting from post bleomycin stimulation; type: functional, organism-based; details: time 1-14 day
[16] = Half life in human liver microsomes by LC-MS/MS analysis; type: ADME, Microsome
How it was run: (§3)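 Liver microsomes (human, monkey, dog, rat, mouse) incubated with test compound at 37 °C with NADPH cofactor; samples at 0, 5, 15, 30, 60 min for half-life and in vitro CLint.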

[17] = Half life in rat liver microsomes by LC-MS/MS analysis; type: ADME, Microsome; how it was run: as §3
[18] = Half life in mouse liver microsomes by LC-MS/MS analysis; type: ADME, Microsome; how it was run: as §3
[19] = Intrinsic clearance in human liver microsomes by LC-MS/MS analysis; type: ADME, Microsome; details: read-out: CLH; how it was run: as §3
[20] = Intrinsic clearance in monkey liver microsomes by LC-MS/MS analysis; type: ADME, Macaca mulatta, Microsome; details: rhesus monkey, read-out: CLH
How it was run: (§4)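 Liver microsomes were incubated with the compound at 37 °C with NADPH as cofactor and sampled at 0, 5, 15, 30 and 60 min. Half-life (min) and in vitro CLint (mL min⁻¹ kg) were derived from these samples.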

[21] = Intrinsic clearance in dog liver microsomes by LC-MS/MS analysis; type: ADME, Canis lupus familiaris, Microsome; details: read-out: CLH; how it was run: as §3
[22] = Intrinsic clearance in rat liver microsomes by LC-MS/MS analysis; type: ADME, Microsome; details: read-out: CLH; how it was run: as §4
[23] = Intrinsic clearance in mouse liver microsomes by LC-MS/MS analysis; type: ADME, Microsome; details: read-out: CLH; how it was run: as §4
Cytochrome P450 1A2 = biological target: T1, Cytochrome P450 1A2 (Homo sapiens, UniProt P05177); experiment: Inhibition of CYP1A2 in human liver microsomes by LC-MS/MS analysis; type: ADME, Microsome
T1 sequence (P05177 whole entry): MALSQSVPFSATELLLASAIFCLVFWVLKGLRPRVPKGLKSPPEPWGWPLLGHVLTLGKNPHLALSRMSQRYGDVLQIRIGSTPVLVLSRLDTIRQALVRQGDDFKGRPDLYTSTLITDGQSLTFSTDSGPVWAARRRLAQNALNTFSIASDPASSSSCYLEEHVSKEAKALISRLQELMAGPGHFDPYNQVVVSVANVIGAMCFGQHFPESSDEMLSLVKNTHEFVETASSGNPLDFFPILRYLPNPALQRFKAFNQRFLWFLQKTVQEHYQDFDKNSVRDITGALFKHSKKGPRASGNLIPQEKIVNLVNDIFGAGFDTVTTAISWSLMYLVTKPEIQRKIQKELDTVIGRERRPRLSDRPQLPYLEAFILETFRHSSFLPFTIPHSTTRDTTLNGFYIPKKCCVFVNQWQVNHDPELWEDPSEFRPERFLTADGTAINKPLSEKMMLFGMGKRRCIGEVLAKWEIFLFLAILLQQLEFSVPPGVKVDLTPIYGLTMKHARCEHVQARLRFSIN
How it was run: (§5)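 Human microsomes incubated with CYP-specific substrates (1A2, 2C9, 2C19, 2D6, 3A4) and test compound at 0.0–10 μM; IC50 determined.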

Cytochrome P450 2C9 = Cytochrome P450 2C9 (Homo sapiens, UniProt P11712); experiment: Inhibition of CYP2C9 in human liver microsomes by LC-MS/MS analysis; type: ADME, Microsome; how it was run: as §5
Cytochrome P450 2D6 = Cytochrome P450 2D6 (Homo sapiens, UniProt P10635); experiment: Inhibition of CYP2D6 in human liver microsomes by LC-MS/MS analysis; type: ADME, Microsome; how it was run: as §5
Cytochrome P450 3A4 = Cytochrome P450 3A4 (Homo sapiens, UniProt P08684); experiment: Inhibition of CYP3A4 in human liver microsomes by LC-MS/MS analysis; type: ADME, Microsome; how it was run: as §5
[24] = biological target: Voltage-gated inwardly rectifying potassium channel KCNH2 (Homo sapiens, UniProt Q12809); experiment: Inhibition of human ERG stably expressed in CHO cells by automated Qpatch clamp method; type: toxicity, cell-based
How it was run: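 CHO cell line stably transfected with hERG cDNA expressing hERG channels; channel inhibition measured, IC50 reported.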

[25] = Mutagenecity in Salmonella typhimurium TA100 at 7.8 to 1000 ug measured after 2 to 3 days by mini-Ames test; type: toxicity, Salmonella enterica subsp. enterica serovar Typhimurium; details: dose lower 7.8 µg, time lower 2 day, dose upper 1000 µg, time upper 3 day
How it was run: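 Bacterial reverse mutation assay scoring reverse gene mutations at the histidine locus in Salmonella typhimurium strains TA98 and TA100.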

[26] = Toxicity in po dosed Sprague-Dawley rat administered once daily for 28 days; type: organism-based; details: in vivo, time 28 day

Sequence of Voltage-gated inwardly rectifying potassium channel KCNH2 (Q12809 whole entry): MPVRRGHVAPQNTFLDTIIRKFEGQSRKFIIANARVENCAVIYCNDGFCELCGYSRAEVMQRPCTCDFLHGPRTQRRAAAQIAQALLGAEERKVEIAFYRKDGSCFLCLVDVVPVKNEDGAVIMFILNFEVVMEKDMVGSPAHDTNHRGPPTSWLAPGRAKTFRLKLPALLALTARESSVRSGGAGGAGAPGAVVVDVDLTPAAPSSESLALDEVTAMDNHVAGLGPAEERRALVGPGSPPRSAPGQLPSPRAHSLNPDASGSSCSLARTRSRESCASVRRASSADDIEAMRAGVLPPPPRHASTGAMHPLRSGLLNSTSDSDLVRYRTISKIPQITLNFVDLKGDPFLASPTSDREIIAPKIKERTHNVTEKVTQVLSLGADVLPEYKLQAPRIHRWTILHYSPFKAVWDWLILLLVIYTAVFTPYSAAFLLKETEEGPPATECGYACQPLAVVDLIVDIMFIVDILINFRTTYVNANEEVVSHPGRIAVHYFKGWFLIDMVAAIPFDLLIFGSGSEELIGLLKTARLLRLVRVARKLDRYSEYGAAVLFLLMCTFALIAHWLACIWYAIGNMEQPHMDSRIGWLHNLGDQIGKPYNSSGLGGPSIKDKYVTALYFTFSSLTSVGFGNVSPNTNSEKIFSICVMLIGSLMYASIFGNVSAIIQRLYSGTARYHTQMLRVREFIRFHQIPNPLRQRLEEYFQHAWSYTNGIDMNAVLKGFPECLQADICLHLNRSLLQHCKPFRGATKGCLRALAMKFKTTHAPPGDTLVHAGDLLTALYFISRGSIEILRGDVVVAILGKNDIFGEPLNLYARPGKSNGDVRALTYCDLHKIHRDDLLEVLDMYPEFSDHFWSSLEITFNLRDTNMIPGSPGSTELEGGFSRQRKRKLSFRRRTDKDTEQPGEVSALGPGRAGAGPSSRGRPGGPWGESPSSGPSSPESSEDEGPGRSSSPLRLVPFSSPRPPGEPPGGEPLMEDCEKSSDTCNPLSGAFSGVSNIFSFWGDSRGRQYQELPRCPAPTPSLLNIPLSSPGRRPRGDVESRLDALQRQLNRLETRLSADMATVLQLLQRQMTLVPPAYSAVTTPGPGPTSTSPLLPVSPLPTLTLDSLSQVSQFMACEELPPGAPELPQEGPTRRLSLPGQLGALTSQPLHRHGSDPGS
Sequence of Cytochrome P450 2C9 (P11712 whole entry): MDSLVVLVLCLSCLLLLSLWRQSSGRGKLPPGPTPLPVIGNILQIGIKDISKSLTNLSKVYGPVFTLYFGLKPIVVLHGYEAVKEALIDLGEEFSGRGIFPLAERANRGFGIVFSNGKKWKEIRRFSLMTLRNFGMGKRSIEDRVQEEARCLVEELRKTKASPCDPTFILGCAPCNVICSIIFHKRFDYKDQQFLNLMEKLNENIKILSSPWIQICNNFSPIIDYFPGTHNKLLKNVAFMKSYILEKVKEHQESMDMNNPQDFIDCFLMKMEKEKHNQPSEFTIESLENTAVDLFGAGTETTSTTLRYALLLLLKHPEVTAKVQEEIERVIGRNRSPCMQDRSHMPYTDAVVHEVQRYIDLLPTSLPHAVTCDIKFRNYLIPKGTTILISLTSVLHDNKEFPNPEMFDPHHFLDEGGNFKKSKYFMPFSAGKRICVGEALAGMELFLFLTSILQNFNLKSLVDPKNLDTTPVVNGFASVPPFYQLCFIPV
Sequence of Cytochrome P450 3A4 (P08684 whole entry): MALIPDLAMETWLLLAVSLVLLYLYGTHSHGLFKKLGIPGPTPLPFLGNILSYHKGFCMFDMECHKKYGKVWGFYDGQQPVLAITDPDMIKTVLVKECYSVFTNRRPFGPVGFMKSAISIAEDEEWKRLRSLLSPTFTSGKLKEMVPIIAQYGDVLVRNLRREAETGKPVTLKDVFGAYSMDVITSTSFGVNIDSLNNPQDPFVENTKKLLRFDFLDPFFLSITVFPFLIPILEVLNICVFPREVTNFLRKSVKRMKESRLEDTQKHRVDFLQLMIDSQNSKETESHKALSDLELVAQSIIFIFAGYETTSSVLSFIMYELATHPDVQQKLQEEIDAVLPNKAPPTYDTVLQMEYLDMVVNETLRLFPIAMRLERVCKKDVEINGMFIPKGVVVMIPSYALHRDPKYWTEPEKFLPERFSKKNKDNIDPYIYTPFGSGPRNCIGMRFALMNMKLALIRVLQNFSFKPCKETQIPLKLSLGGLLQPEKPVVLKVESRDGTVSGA
Sequence of Cytochrome P450 2D6 (P10635 whole entry): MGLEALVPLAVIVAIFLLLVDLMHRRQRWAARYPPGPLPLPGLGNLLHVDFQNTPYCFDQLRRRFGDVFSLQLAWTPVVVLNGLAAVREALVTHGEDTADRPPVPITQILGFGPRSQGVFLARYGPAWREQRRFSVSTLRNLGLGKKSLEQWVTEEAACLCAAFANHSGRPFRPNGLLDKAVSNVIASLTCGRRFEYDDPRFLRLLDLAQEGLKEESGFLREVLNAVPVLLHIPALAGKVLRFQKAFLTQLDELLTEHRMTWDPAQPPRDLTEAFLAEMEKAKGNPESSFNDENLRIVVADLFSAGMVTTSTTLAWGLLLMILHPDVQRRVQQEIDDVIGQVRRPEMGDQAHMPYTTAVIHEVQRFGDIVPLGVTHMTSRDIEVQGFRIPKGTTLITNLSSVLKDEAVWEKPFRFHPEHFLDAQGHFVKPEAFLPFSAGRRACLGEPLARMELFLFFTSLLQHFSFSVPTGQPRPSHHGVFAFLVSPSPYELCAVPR

## Cc1cc(=O)n(-c2ccc(N3CCC(Cc4ccc(Cl)c(F)c4)CC3)c(Cl)c2)c(C)n1
[1]
  AUC(0-t): 4280 ng·h/mL
[2]
  AUC(0-inf): 7980 ng·h/mL
[3]
  clearance: 4.33 mL/min/kg
HFL1
  Activity: 72.56%
[4]
  clearance: 1.67 mL/min/kg
[5]
  Tmax: 1.7 h
[6]
  Cmax: 1120 ng/mL
[7]
  Vd: 8.2 L/kg
[8]
  half-life: 11 h
[9]
  AUC(0-t): 5910 ng·h/mL
[10]
  half-life: 27 h
[11]
  bioavailability: 15%
[12]
  clearance: 3.33 mL/min/kg
[13]
  half-life: 16 h
[14]
  Cmax: 1060 ng/mL
[15]
  bioavailability: 72%
Rattus norvegicus
  Activity: Active
[16]
  half-life: 1.73 h
[17]
  half-life: 1.71 h
[18]
  half-life: 1.18 h
[19]
  CLint scaled: 16.7 mL/min/kg
[20]
  CLint scaled: 48.6 mL/min/kg
[21]
  CLint scaled: 11.7 mL/min/kg
[22]
  CLint scaled: 24.2 mL/min/kg
[23]
  CLint scaled: 77 mL/min/kg
Cytochrome P450 1A2
  IC50: > 10 µM
Cytochrome P450 2C9
  IC50: > 10 µM
Cytochrome P450 2D6
  IC50: > 10 µM
Cytochrome P450 3A4
  IC50: > 10 µM
[24]
  IC50: > 30 µM
[25]
  Activity: Non-Toxic
[26]
  MTD at 672 h: > 500 mg/kg
